Screens: PubChem BioAssay, Johns Hopkins Ion Channel Center
TRPC6 activator: activators of mouse TRPC6 channel; actives 0.13% (n = 310,000); B-score at 10 µM; Q61143; AID 2550; HEK293-TRPC6 membrane potential dye fluorescence; stronger effect = higher value;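 active = B-score of the integrated fluorescence ratio above library mean plus 3 SD, and starting fluorescence ratio within library mean plus 5 SD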;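 also: higher score means more depolarization so channel activation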
Target sequence (Q61143 whole entry, looked up): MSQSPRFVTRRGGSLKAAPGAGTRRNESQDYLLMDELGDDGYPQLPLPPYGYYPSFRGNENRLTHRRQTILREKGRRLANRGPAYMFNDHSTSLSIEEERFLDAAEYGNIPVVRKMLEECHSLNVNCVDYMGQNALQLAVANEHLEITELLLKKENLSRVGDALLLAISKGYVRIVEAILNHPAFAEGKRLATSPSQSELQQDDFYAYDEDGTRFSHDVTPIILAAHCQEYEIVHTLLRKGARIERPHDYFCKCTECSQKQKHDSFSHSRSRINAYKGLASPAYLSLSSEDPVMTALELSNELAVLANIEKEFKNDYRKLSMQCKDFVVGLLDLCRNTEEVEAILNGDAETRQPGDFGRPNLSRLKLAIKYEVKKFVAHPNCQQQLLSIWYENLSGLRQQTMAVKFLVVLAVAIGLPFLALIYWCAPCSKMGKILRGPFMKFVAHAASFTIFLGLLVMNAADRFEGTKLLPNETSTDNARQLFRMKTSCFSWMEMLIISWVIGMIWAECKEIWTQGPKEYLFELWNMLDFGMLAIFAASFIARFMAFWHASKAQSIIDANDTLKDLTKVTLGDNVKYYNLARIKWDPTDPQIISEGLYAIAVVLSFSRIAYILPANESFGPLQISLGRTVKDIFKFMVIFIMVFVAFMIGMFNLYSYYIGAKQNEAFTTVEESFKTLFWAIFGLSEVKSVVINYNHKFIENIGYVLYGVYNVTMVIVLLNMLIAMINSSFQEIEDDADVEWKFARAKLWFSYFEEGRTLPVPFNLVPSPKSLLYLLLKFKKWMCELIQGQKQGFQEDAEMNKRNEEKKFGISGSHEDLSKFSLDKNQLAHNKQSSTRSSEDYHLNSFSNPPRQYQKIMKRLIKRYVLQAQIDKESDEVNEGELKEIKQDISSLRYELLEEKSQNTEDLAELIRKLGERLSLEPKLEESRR
TRPC4 agonist: TRPC4 (mouse) channel activation | HEK293 TRPC4beta/mu-opioid, Fluo4 calcium fluorescence; stronger effect = higher value | B-score at 10 µM | actives 0.49% (n = 310,000) | AID 2237;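 active = B-score above 5 SD of library B-scores, and initial fluorescence ratio not above library mean plus 5 SD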;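 also: positive B-score marks a calcium rise read as TRPC4 activation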
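system = HEK293 cells stably co-expressing mouse TRPC4beta and mu-opioid receptor | schedule = Fluo4 dye loading 45 min at room temperature, 110 s recording | measure = B-scored integrated calcium fluorescence ratio | signal = Fluo4 calcium-sensitive dye fluorescence, kinetic, 1 Hz baseline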
TRPC6 inhibitor: blocks the mouse TRPC6 cation channel | B-score at 10 µM | actives 1.1% (n = 310,000) | HEK293-TRPC6, membrane potential dye, ACh-evoked depolarization; stronger effect = lower value | Q61143;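 active = B-score under library mean minus 3 SD, initial fluorescence not abnormally high, positive integrated signal ratio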;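 also: B-score derived from integrated fluorescence ratio over the kinetic read; more negative B-score means stronger inhibition of depolarization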
TRPC4 PAM: allosterically enhances the mouse TRPC4 cation channel. Q9QUQ5. B-score at 10 µM. HEK293 TRPC4beta/mu-opioid, DAMGO EC20, Fluo-4 Ca2+ flux; stronger effect = higher value. actives 0.42% (n = 310,000). AID 2227;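 active = B-score of calcium response area above 5 SD of library B-scores, with initial fluorescence ratio within 5 SD of library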
TRPC4 block: inhibitors of mouse TRPC4 channel | HEK293 TRPC4beta/mu-opioid, DAMGO-evoked Fluo4 calcium flux; stronger effect = lower value | actives 0.39% (n = 300,000) | B-score at 10 µM | Q9QUQ5;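 active = B-score over 3 SD under the library average, no early fluorescence shift, positive overall ratio signal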
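Assay system: TRPC4beta/mu-opioid receptor HEK293 cell line; compound dosing: single concentration per test compound; detection: Fluo4 Ca2+ flux fluorescence; evaluation: per-well B score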
A number is an active result; - = inactive; . = no result shown. In the library only some 2.3% were active in any assay of this set; here they are far more common.

SMILES	TRPC6 activator	TRPC4 agonist	TRPC6 inhibitor	TRPC4 PAM	TRPC4 block
Cc1ccc(-c2nc3cnccn3c2Nc2ccc3c(c2)OCO3)cc1	-	-	-5.7	-	-
CSc1ccccc1C(=O)NCC(c1ccco1)N(C)C (stereo not given)	-	-	-	-	-
COc1cccc(CN2CCN(c3nc4nonc4nc3N3CCCCC3)CC2=O)c1	-	-	-	-	-
Cc1nc(NCc2ccccn2)c2ccccc2n1	-	-	-	-	-
CCN1CCN(Cc2c(C)[nH]c3ccc(OC)cc3c2=O)CC1	-	-	-	15	-
CCOc1ccccc1OCC(=O)Nc1cc(S(=O)(=O)N2CCCCC2)ccc1N1CCN(CC)CC1	-	89	-	-	-
CN(C)CCOC(=O)c1cccc(Br)c1	-	44	-	10	-
CC(C)n1c(=N)c(C(=O)NCCc2ccccc2)cc2c(=O)n3ccccc3nc21	-	-	-10.1	-	-
CCN(CC)CCCN1CC(O)=C(c2nc3ccccc3s2)C1=N	-	-	-	12	-
S=c1[nH]nc(COc2ccc(Cl)cc2Cl)n1-c1ccccc1	-	54	-	-	-
Cc1c(C(N)=O)c(-c2ccccc2)nn1-c1ccccc1	-	-	-	-	-
CCN(CC)CCCNC(=O)Cn1cnc2ccc(S(=O)(=O)N3CCC(C)CC3)cc2c1=O	-	-	-	12	-
CN(C)C=Nc1ncc2c3ccccc3n(Cc3ccccc3)c2c1C#N	-	-	-	-	-
O=C(Cn1c(=O)oc2ccccc21)Nc1ccc(F)cc1	-	-	-	-	-
CCCCCCOc1ccc(N2C(=O)CC(N3CCN(CCN=CC4=C(O)CC(C)(C)CC4=O)CC3)C2=O)cc1 (stereo not given)	-	-	-	-	-
O=C1NC(c2ccccc2)=C(c2nc3ccccc3s2)C(c2ccc(F)cc2)N1 (stereo not given)	-	-	-	11	-
COc1cccc(NC(=S)NN2C(C)CCCC2C)c1 (stereo not given)	-	-	-	11	-
O=C(c1cccc(Cl)c1)N1CCN(CCCc2ccccc2)CC1	-	-	-	-	-
Cc1ccc(OCCN(C)C(=O)c2cc(COc3ccc(F)cc3F)on2)cc1	-	-	-	-	-
CCN1CCN(c2ccc(S(=O)(=O)N3CCCCC3)cc2NC(=O)COc2ccccc2)CC1	-	125	-	-	-
COC(=O)c1sccc1-n1cccc1C(=O)C(=O)N1CCOCC1	-	-	-	-	-
CCOc1[nH]n(-c2ccccc2)c(=O)c1C=Nc1ccc(F)cc1F	-	-	-	-	-
COc1ccc(C(CNC(=O)c2cccc(S(=O)(=O)Nc3ccc(C)cc3)c2)N2CCCCC2)cc1 (stereo not given)	-	-	-	-	-
FC(F)(F)c1cnc(N2CCSCC2)c(Cl)c1	-	-	-	-	-
Nc1[nH][nH]c(=O)c1N=Nc1cccc(Cl)c1	-	-	-	10	-
SMILES	TRPC6 activator	TRPC4 agonist	TRPC6 inhibitor	TRPC4 PAM	TRPC4 block
COCCNc1c2c(nc3c(-c4ccccc4)c(C)nn13)CCC2	-	-	-	-	-
COc1ccc(-c2nn(-c3ccccc3)cc2C(=O)NCC2CCCO2)cc1 (stereo not given)	-	49	-	-	-
Cc1ccc2[nH]c(C)c(CCN(Cc3cccnc3)C(=S)NC(C)(C)C)c2c1	-	-	-	16	-
O=C(CC1CCCCC1)c1c(O)c2ccccc2oc1=O	-	99	-	-	-
CCOc1ccccc1N(CC)C(=O)c1nn(C)c2c1CSc1ccccc1-2	-	-	-	-	-6
O=C(CN1CCN(S(=O)(=O)c2ccc(Br)cc2)CC1)N/N=C/c1ccncc1	-	-	-	15	-
CCCC(=O)NCCc1cc2ccc(C)c(C)c2[nH]c1=O	-	-	-	12	-
Cc1oc(-c2ccc(Cl)cc2)nc1CSCC(=O)NC1CCN(Cc2ccccc2)CC1	-	-	-	12	-
O=c1c2c3c(sc2nc(NCCO)n1-c1ccccc1)CCCC3	-	-	-	-	-
Cn1c(-c2ccc(F)cc2)cnc1NCc1ccccc1F	-	-	-	-	-
Cc1ccc(C(=O)NNC(=O)C2CSC3(C)CCC(=O)N23)cc1 (stereo not given)	-	-	-	24	-
O/N=C/c1cn(-c2ccccc2)nc1-c1ccc2c(c1)OCCO2	-	-	-	24	-
CCN1CCN(Cc2ccc(NC(=O)CC3Oc4ccc(C)cc4NC3=O)cc2)CC1 (stereo not given)	-	-	-	-	-
CCCN(CCC)CCCNC(=O)CS(=O)Cc1nc(-c2ccc(OC)c(OC)c2)oc1C (stereo not given)	-	64	-	-	-
CN1CCN(c2nc3c(c(=O)n(C)c(=O)n3C)n2Cc2cccc3ccccc23)CC1	-	-	-	-	-
O=c1[nH]c2c(c(=O)[nH]1)CCC2	-	-	-	-	-
O=C(c1cc(COc2cccc(C(F)(F)F)c2)on1)N1C[C@@H]2CCC[C@H]1C2	-	-	-	-	-
CCOC(=O)N1CCN(Cc2nc3cc(NC(=O)c4ccco4)ccc3n2C)CC1	-	-	-	-	-
COc1ccc(C(C)NC(=O)C2CCCC2)cc1OC (stereo not given)	-	-	-	-	-
CN(CCC(=O)Nc1ccc(Cl)cc1)Cc1ccccc1	-	126	-	-	-
COc1ccc(C2C(C(C)=O)=C(O)C(=O)N2c2ccc(Br)cc2)cc1 (stereo not given)	-	-	-	-	-5
CNCCCOc1ccc2c(c1)CCC2	-	80	-	20	-
Clc1cc(Br)ccc1OCCCNCc1ccccc1	-	75	-	-	-
CCOc1cc(N2CCOCC2)c(OCC)cc1NC(=O)CN1CCc2ccccc2C1	-	-	-	12	-
Cc1ccc(S(=O)(=O)Cc2nnnn2-c2ccccc2)cc1	-	-	-	-	-
SMILES	TRPC6 activator	TRPC4 agonist	TRPC6 inhibitor	TRPC4 PAM	TRPC4 block
Oc1c(CN2CCc3ccccc3C2)cc(Cl)c2cccnc12	-	69	-	-	-
COc1ccc(C(CNC(=O)Cc2ccc3ccccc3c2)N(C)C)cc1 (stereo not given)	-	135	-	-	-6
CCCCN(CC)CCNc1c(N2CCN(C(=O)OCC)CC2)c(=O)c1=O	-	124	-	-	.
O=C(C[N+]1(CC#Cc2ccccc2)CCCCC1)c1ccc(Cl)cc1	-	-	-	-	-6
CCn1c(-c2cc(-c3ccc(C)c(C)c3)nc3ccccc23)n[nH]c1=S	-	-	-	-	-
CC(NC(=O)c1ccco1)C(c1cccs1)N1CCN(c2ccc(F)cc2)CC1 (stereo not given)	-	-	-	-	-
CN1CCN(C(=O)c2cccc(S(=O)(=O)N3CCCCC3)c2)CC1	-	-	-	-	-
Cc1nnc(N/N=C/c2ccccc2C(F)(F)F)n1N	-	-	-	-	-
O=C(COc1ccc(/C=N/NC(=O)c2ccncc2)cc1)Nc1ccc([N+](=O)[O-])cc1	-	-	-	-	-
